This passage reports survival and Activity results from ChEMBL document CHEMBL1255283, “Comparative efficacies of rifaximin and vancomycin for treatment of Clostridium difficile-associated diarrhea and prevention of disease recurrence in hamsters” (2008).

SMILES strings stand for the structures. Calls of active or inactive are those of the source. The calls are words filed in the database; no cut-off is given here.

For assay [1], the system named is Clostridioides difficile. In words: Antibacterial activity against Clostridium difficile VPI 10463 infected in golden syrian hamster assessed as survival of the […] at 100 mg/kg/day for 5 days measured after 7 days. Format: functional. A digest of the protocol: (§1)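 Prevention design in hamsters (n = 10/group): clindamycin phosphate 10 mg/kg sc on day 0, oral gavage infection with C. difficile VPI 10463 on day 1. Rifaximin suspended in 0.1 M phosphate buffer pH 7.4 plus 4.5‰ SDS, given by gavage once daily from day 1 for 5 doses; vehicle and uninfected controls. Survivors sacrificed day 7. Weight change is % of initial body weight; non-survivors excluded.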

The test system of assay [2] is Clostridioides difficile. In words: Antibacterial activity against Clostridium difficile VPI 10463 infected in golden syrian hamster assessed as survival of the […] at 50 mg/kg/day for 5 days measured after 7 days. Format: functional. An outline of the steps:
as §1

Assay [3] deals with Clostridioides difficile. In words: Antibacterial activity against Clostridium difficile VPI 10463 infected in golden syrian hamster assessed as body weight loss at 100 mg/kg/day for 5 days measured after 7 days relative to initial body weight. Format: functional. An outline of the steps:
as §1

Assay [4] relates to Clostridioides difficile. Briefly: Antibacterial activity against Clostridium difficile VPI 10463 infected in golden syrian hamster assessed as body weight loss at 50 mg/kg/day for 5 days measured after 7 days relative to initial body weight. It counts as functional. An outline of the steps: as §1
Assay [5] deals with Clostridioides difficile. Briefly: Antibacterial activity against Clostridium difficile VPI 10463 infected in golden syrian hamster assessed as body weight loss at 25 mg/kg/day for 5 days measured after 7 days relative to initial body weight. It counts as functional. An outline of the steps: as §1
Assay [6] relates to Clostridioides difficile. Briefly: Antibacterial activity against Clostridium difficile VPI 10463 infected in golden syrian hamster assessed as survival of the […] at 100 mg/kg/day administered 24 hrs after infection for 5 days measured after 7 days. It counts as functional, organism-based. An outline of the steps: (§2)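 Treatment design in hamsters (10/group per cohort): clindamycin phosphate 10 mg/kg sc on day 0, gavage infection with VPI 10463 on day 1. Oral rifaximin, suspended in phosphate buffer pH 7.4 with 4.5‰ SDS, given daily by gavage from day 2 for five doses. Survival read at day 7, with Kaplan-Meier and log-rank analysis.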

Assay [7] deals with Clostridioides difficile. Briefly: Antibacterial activity against Clostridium difficile VPI 10463 infected in golden syrian hamster assessed as survival of the […] at 50 mg/kg/day administered 24 hrs after infection for 5 days measured after 7 days. Format: functional, organism-based. An outline of the steps: as §2
Assay [8] concerns Clostridioides difficile. In words: Antibacterial activity against Clostridium difficile VPI 10463 infected in golden syrian hamster assessed as survival of the […] at 100 mg/kg/day administered 24 hrs after infection for 5 days measured after 28 days. Format: functional. A digest of the protocol:
(§3)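 Relapse study: hamsters given clindamycin phosphate 10 mg/kg sc on day 0 and infected with VPI 10463 by gavage on day 1. Daily oral rifaximin by gavage in SDS/phosphate buffer vehicle on days 2–6. Animals followed about one month for recurrence, with Kaplan-Meier survival. Body weight tracked over time as % of initial weight.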

Assay [9] has as its system Clostridioides difficile. In words: Antibacterial activity against Clostridium difficile VPI 10463 infected in golden syrian hamster assessed as body weight gain at 100 mg/kg/day for 5 days relative to initial body weight. Format: functional. An outline of the steps: as §3
In assay [10] the test system is Clostridioides difficile. Briefly: Antibacterial activity against Clostridium difficile VPI 10463 infected in golden syrian hamster assessed as survival of the […] at 50 mg/kg/day administered 24 hrs after infection for 5 days measured after 28 days. Format: functional, organism-based. A digest of the protocol: as §3
Assay [11] concerns Clostridioides difficile. Briefly: Antibacterial activity against Clostridium difficile VPI 10463 infected in golden syrian hamster assessed as survival of the […] at 25 mg/kg/day administered 24 hrs after infection for 5 days measured after 28 days. It counts as functional, organism-based. An outline of the steps:
as §3

In assay [12] the test system is Clostridioides difficile. In words: Antibacterial activity against Clostridium difficile VPI 10463 infected in golden syrian hamster assessed as survival of the […] at 25 mg/kg/day administered 24 hrs after infection for 5 days measured after 7 days. It counts as functional. A digest of the protocol: as §2

On to `CO[C@H]1/C=C/O[C@@]2(C)Oc3c(C)c(O)c4c(O)c(c5c(nc6cc(C)ccn65)c4c3C2=O)NC(=O)/C(C)=C\C=C\[C@H](C)[C@H](O)[C@@H](C)[C@@H](O)[C@@H](C)[C@H](OC(C)=O)[C@@H]1C` [RIFAXIMIN], for which the survival at 100 mg/kg/day was determined as 80% with Clostridioides difficile [1] and 100% in the assay with Clostridioides difficile [8]. The survival at 50 mg/kg/day in the assay on Clostridioides difficile [2] amounted to 70%. Besides, the Activity was -8.1% in the assay on Clostridioides difficile [3], -7.9% in the assay on Clostridioides difficile [4], -8.4% in the assay on Clostridioides difficile [5] and 16.7% in the assay on Clostridioides difficile [9]. The outcome in the assay on Clostridioides difficile [6], in the assay on Clostridioides difficile [7], in the assay with Clostridioides difficile [10] and in the assay with Clostridioides difficile [11] was Active.

Turning to `CN[C@H](CC(C)C)C(=O)N[C@H]1C(=O)N[C@@H](CC(N)=O)C(=O)N[C@H]2C(=O)N[C@H]3C(=O)N[C@H](C(=O)N[C@H](C(=O)O)c4cc(O)cc(O)c4-c4cc3ccc4O)[C@H](O)c3ccc(c(Cl)c3)Oc3cc2cc(c3O[C@@H]2O[C@H](CO)[C@@H](O)[C@H](O)[C@H]2O[C@H]2C[C@](C)(N)[C@H](O)[C@H](C)O2)Oc2ccc(cc2Cl)[C@H]1O` [VANCOMYCIN], the survival at 50 mg/kg/day with Clostridioides difficile [2] came out at 70%. The Activity in the assay on Clostridioides difficile [4] was -6.6%. Besides, the outcome with Clostridioides difficile [7], in the assay with Clostridioides difficile [10] and with Clostridioides difficile [11] was Active. Further, the survival at 25 mg/kg/day in the assay with Clostridioides difficile [12] came to 80%. Besides, the survival at 100 mg/kg/day with Clostridioides difficile [8] was 25%.
